PRMT1 inh: blocks human protein arginine methyltransferase 1. Q99873. recombinant PRMT1, activity-based probe fluorescence polarization. inhibition, % at 2.79 µM. hit rate 1.3% among 370,000;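 active = inhibition above about 21% made by adding two undisclosed values, limit read from the data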
UHRF1 binding: blocks human UHRF1 binding to methylated DNA. Q96T88. UHRF1 binding to methylated oligo, TR-FRET. inhibition, % at 4.4 µM. hit rate 0.75% among 370,000. AID 687016; in the data active = inhibition above about 21%;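 note: UHRF1 SRA domain binding a hemimethylated CpG hairpin DNA probe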
TDP2 inh: TDP2 (human) inhibition, absorbance primary screen; O95551; recombinant TDP2, T5PNP hydrolysis, p-nitrophenol absorbance 415 nm; inhibition, % at 12.8 µM; hit rate 0.34% among 370,000; AID 720702;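 active = inhibition above the mean of all tested compounds plus 3 SD, set per campaign, cut at about 25% in these data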
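System – recombinant human TDP2 · Quantity – TDP2 enzyme at 120 nM final · Doses – single concentration, 12.8 µM nominal, with 1% DMSO · Incubation – 2 h at 37 °C · Measured by – epi absorbance of p-nitrophenol freed from T5PNP by hydrolysis · Read-out – % inhibition relative to enzyme-containing and enzyme-free wells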
MBD2 DNA inh: inhibitors of human MBD2 binding to methylated oligonucleotide. TR-FRET. inhibition, % at 4.4 µM. hit rate 0.31% among 370,000. AID 686964; in the data active = inhibition above about 13%
Target sequence (Q9UBB5 whole entry, looked up): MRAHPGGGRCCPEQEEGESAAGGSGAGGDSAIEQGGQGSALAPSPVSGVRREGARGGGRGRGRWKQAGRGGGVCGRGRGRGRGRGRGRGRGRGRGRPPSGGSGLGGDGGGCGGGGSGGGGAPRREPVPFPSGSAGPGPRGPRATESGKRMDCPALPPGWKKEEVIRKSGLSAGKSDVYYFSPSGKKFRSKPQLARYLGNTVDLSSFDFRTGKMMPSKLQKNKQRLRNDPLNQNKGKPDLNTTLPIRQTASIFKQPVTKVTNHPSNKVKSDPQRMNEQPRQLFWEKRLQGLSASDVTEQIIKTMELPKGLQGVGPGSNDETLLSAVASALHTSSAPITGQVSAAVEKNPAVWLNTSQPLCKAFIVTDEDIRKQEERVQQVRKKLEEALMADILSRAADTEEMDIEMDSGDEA
SIAE inh: inhibitors of human sialic acid acetylesterase SIAE; inhibition, % at 9.66 µM; hit rate 0.69% among 370,000; AID 1053197; Q9HAT2; SIAE FP-Rh probe binding, fluorescence polarization;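 active = inhibition above a cutoff: mean of compounds within the control limits plus 3 SD of those, cut at about 17% in these data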
LEDGF integ inh: blocks HIV-1 LEDGF/p75-dependent DNA integration; hit rate 0.64% among 370,000; TR-FRET IN-LEDGF/p75 DNA integration, Eu/Cy5; AID 743269; inhibition, % at 3.7 µM;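 active = inhibition above the screen-wide mean plus 3 SD, cut at about 13% in these data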;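 note: signal is the Cy5 over europium emission ratio at 671 and 618 nm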
SIAE inh conf: confirmation of human SIAE inhibitors; shares compounds with SIAE inh; SIAE FP-Rh activity-based probe, fluorescence polarization; inhibition, % at 9.66 µM; hit rate 13% among 2,300; AID 1117263;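 active = mean inhibition of the replicates above the hit cutoff set in the primary screen, cut at about 17% in these data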;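 note: inhibitors lower polarization as more probe stays unbound to SIAE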
Numbers stand for hits; n = inactive; x = not tested or not shown. In the library only some 3.3% were active in any assay of this set; here they are far more common.

SMILES	PRMT1 inh	UHRF1 binding	TDP2 inh	MBD2 DNA inh	SIAE inh	LEDGF integ inh	SIAE inh conf
O=S(=O)(c1ccccc1Cl)N1CCC(O)(c2cccnc2)CC1	n	n	n	n	20	n	n
CC(C)OC(=O)c1cc2c(ccn2C)n1CC(=O)N(Cc1ccccc1)c1ccccc1	n	n	n	n	19	n	n
CCCNc1cc(=O)n(C)c(=O)n1C	n	n	n	n	n	n	x
C=CCSC1=C(C#N)C(c2ccccc2OC)CC(=O)N1 (stereo not drawn)	n	n	n	n	n	n	x
CCCCCCn1c(N(CC)CC)nc2c1c(=O)[nH]c(=O)n2C	n	n	n	n	22.7	n	n
CCn1c(SCC(=O)Nc2ccccc2-c2ccccc2)nnc1-c1cnccn1	n	n	n	n	n	n	x
O=C(N/N=C/c1c(O)ccc2ccccc12)Nc1ccccc1	n	n	n	n	51.6	n	48.5
CCOc1cc(/C=N/Nc2nc3ccccc3[nH]2)cc(Br)c1OCC(=O)N(C)C	n	n	n	n	23.8	n	20.8
CN(C)CCCn1c(NCc2ccc3c(c2)OCO3)nc2ccccc21	n	n	n	n	18	n	n
COc1ccc(NS(=O)(=O)c2cc(NC(=O)c3ccc(=O)[nH]c3)ccc2N2CCCC2)cc1	n	n	n	n	23	n	n
O=C(c1ccc(S(=O)(=O)NCC2CCCO2)cc1)N1CCc2ccccc21 (stereo not drawn)	n	n	n	n	22.0	n	n
CCS(=O)(=O)N1Cc2cc(C(=O)N(C)C)nc(-c3cccc(-c4ccc(F)cc4)c3)c2[C@H]1CCO	n	n	n	n	n	n	x
O=[N+]([O-])c1cccc(N/N=C/c2cccc(O)c2O)c1	n	n	n	n	23	n	n
CC(=O)c1ccc(N2CCN(c3ccccc3O)CC2)c([N+](=O)[O-])c1	n	n	n	n	31	n	n
COCCNc1nc(NCC2CCCCC2)c2sc(-c3ccccc3)cc2n1	n	n	n	n	20	n	32
CCN(CC)C1CCN(Cc2c(C(=O)N3CCCCCCC3)nc3ccc(Cl)cn23)C1 (stereo not drawn)	n	n	n	n	n	n	x
CC[C@H](C)[C@@H](CO)NC(=O)[C@H]1O[C@@H](n2ccc(=O)[nH]c2=O)[C@H](O)[C@@H]1O	n	n	n	n	88	n	78
CCCCOC(=O)Nc1ccc(S(=O)(=O)Nc2nc(C)cc(C)n2)cc1	n	n	n	n	n	n	x
Cc1ccc(C(=O)N/N=C/c2c(O)ccc3ccccc23)cn1	n	n	n	n	21	n	n
CCCc1nn(-c2ccccc2)c2c1C(c1cccs1)C(C#N)=C(N)O2 (stereo not drawn)	n	n	n	n	n	n	x
CCN1CCCC1CNC(=O)C(=O)NC(C)c1ccccc1 (stereo not drawn)	n	n	n	n	19.3	n	n
CC(C)(C)OC(=O)NCCc1nnc(SCC(=O)c2ccc(Cl)cc2)o1	n	n	n	n	n	n	x
COC(=O)[C@]12C[C@H](CC(=O)NCc3ccccc3)C(=O)N(CCc3ccc(OC)c(OC)c3)C1=C[C@H](C(C)C)O[C@@H]2C1CC1	n	n	n	n	n	n	x
CC(=O)c1ccc(OC(=O)CCN2c3ccccc3Sc3ccccc32)cc1	n	n	n	n	19	n	n
Cc1cccc2sc(NNC(=O)c3cc(=O)c4ccccc4o3)nc12	n	n	n	n	n	n	x
SMILES	PRMT1 inh	UHRF1 binding	TDP2 inh	MBD2 DNA inh	SIAE inh	LEDGF integ inh	SIAE inh conf
CCOc1ccc2nc(NC(=O)c3ccc(C)o3)sc2c1	n	n	n	n	n	n	x
CCc1c(O)nc(SCC(=O)Nc2ccccc2C)[nH]c1=O	n	n	n	n	n	n	x
Cc1ccc(OCc2nnc(SCC(=O)Nc3cccc4ccccc34)n2Cc2ccco2)cc1	n	n	n	n	n	n	x
CCCc1cc(=O)[nH]c(SCC(=O)Nc2sccc2C#N)n1	n	n	n	n	17	n	n
COc1ccc(C2C(C(=O)N3CCCCC3C)CC(=O)N2c2ccc(OC)cc2)cc1 (stereo not drawn)	n	n	n	n	n	n	x
COc1ccc(C)cc1N(CC(=O)N1CCCC1)S(C)(=O)=O	n	n	n	n	18	n	n
CC1=NN(c2ccccc2)C(=O)/C1=C\c1cn(-c2ccccc2)nc1C	n	n	n	n	n	n	x
COc1ccc(CN2C(=O)N3Cc4ccccc4C3CS2(=O)=O)cc1 (stereo not drawn)	n	n	n	n	n	n	x
O=S(=O)(Nc1nccs1)c1ccc(Cl)cc1	n	n	n	n	19	n	n
CC/C(=C\C(=O)c1ccncc1)Nc1ccc(O)cc1	n	n	n	n	22	n	n
Nc1nc2c(ncn2[C@@H]2O[C@H](C(=O)N[C@H](Cc3ccccc3)C(=O)NC3CCCCC3)[C@@H](O)[C@H]2O)c(=O)[nH]1	n	n	n	n	31.8	n	34.7
Cc1ccc(-c2cc3c(nn2)-c2ccccc2C3=O)cc1	n	n	n	n	n	n	x
Cc1cc2cc(CNS(=O)(=O)c3ccccc3)ccc2n1C	n	n	n	n	17.5	n	n
O=S(=O)(O)c1cc(O)ccc1O	n	n	n	n	n	n	x
COc1ccc(S[C@]2(C(=O)N3CCN(c4ncccn4)CC3)CC(=O)N(c3ccc(Cl)cc3)[C@@H]2c2ccc(OC)cc2)cc1	n	n	n	n	n	n	x
O=C(NN=Cc1cc(Br)c(O)c(Br)c1)c1ccccc1NS(=O)(=O)c1cccs1	n	n	n	n	19.4	n	n
O=C(NCCc1ccccc1)OCc1cn(-c2ccc(F)c(F)c2)nn1	n	n	n	n	n	n	x
CC(=O)Cn1cnc2c(sc3nc(C)cc(C)c32)c1=O	n	n	n	n	n	n	x
CCOC(=O)[C@]12CCC=C1N(Cc1ccco1)C(=O)[C@H](CC(=O)NCc1ccc(C)o1)C2	n	n	n	n	n	n	x
Cc1cccc(NC(=O)CN2C(=O)N/C(=C/c3cc(C)n(C(C)C)c3C)C2=O)c1	n	n	n	n	23	n	n
CC1CCC(C(C)C)C(OC(=O)COC(=O)c2cc(O)ccc2N)C1 (stereo not drawn)	n	n	n	n	20	n	n
O=Nc1c(O)c2ccccc2c2ccccc12	n	n	n	n	30	n	24

Screens deposited in PubChem BioAssay by The Scripps Research Institute Molecular Screening Center.
